In ChEMBL document CHEMBL4014335, “Activation of Phenyl 4-(2-Oxo-3-alkylimidazolidin-1-yl)benzenesulfonates Prodrugs by CYP1A1 as New Antimitotics Targeting Breast Cancer Cells” (J Med Chem, 2017):
pIC50: −log10 of the molar value. Active and inactive are the calls of the source. The rule behind the calls is not given here.

Experiments:
[1] = tested on: MCF7; test: Antiproliferative activity against human MCF7 cells after 48 hrs by SRB assay; assay type: functional, cell-based; conditions: MCF7, 48 h
In short: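 SRB assay run as in the NCI screen with slight modifications. Seeding: HT-29 5.0 x 10^3, M21 3.5 x 10^3, MCF7 7.5 x 10^3 cells; cells preincubated 24 h. Drug in DMSO added at 0.75 to 1.0 x 10^5 nM for 48 h. TCA fixation, sulforhodamine B staining, absorbance 530-565 nm. At least two experiments in triplicate; runs accepted only when relative SD < 10%.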

[2] = target: T1, Cytochrome P450 1A1 (Homo sapiens, UniProt P04798); test: Prodrug activation assessed as human supersomes CYP1A1-mediated 3,4,5-trimethoxyphenyl 4-(2-oxoimidazolidin-1-yl)benzenesulfonate formation after 4 hrs by HPLC-MS analysis; assay type: ADME; conditions: recombinant enzyme
T1 sequence (P04798 whole entry): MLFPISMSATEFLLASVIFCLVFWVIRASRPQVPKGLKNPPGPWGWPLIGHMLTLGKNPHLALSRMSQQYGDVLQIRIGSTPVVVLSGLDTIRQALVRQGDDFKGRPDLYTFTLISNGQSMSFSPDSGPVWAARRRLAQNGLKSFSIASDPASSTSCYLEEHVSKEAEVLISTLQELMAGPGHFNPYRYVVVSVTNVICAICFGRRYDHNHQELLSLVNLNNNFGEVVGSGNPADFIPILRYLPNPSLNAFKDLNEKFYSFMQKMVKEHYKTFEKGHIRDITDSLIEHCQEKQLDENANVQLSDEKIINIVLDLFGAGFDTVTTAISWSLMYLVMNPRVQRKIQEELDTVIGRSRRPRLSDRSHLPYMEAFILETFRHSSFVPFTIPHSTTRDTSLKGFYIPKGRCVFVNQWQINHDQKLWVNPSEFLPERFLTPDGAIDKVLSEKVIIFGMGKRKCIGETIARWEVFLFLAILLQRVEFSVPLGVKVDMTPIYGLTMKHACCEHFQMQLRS

[3] = tested on: MDA-MB-468; test: Cytotoxicity against human MDA-MB-468 cells after 72 hrs in presence of CYP1A1 inhibitor tacrine by SRB assay; assay type: functional, cell-based
In short: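 MDA-MB-468 cells (5.0 x 10^3/well) seeded and incubated 24 h. Drug freshly dissolved in DMSO, given at 0.75 to 1.0 x 10^5 nM, together with subtoxic CYP inhibitor, for 72 h. Cells fixed with cold 10% TCA and stained with 0.1% sulforhodamine B. Bound dye taken up in 10 mM Tris, absorbance read at 530-565 nm. At least two experiments, triplicate cultures.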

[4] = tested on: MDA-MB-468; test: Cytotoxicity against human MDA-MB-468 cells after 72 hrs in presence of CYP inhibitor curcumin by SRB assay; assay type: functional, cell-based
In short: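 MDA-MB-468 cells co-incubated for 72 h with drug plus a subtoxic concentration of a CYP inhibitor. Viability read by SRB assay: TCA fixation, sulforhodamine B staining, absorbance at 530-565 nm.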

[5] = tested on: CYP1A1 mRNA; test: Upregulation of CYP1A1 mRNA expression in human MCF7 cells at 10 nM after 18 hrs by quantitative PCR analysis relative to control; assay type: ADME, cell-based; conditions: read-out: FC
In short: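 MCF7 cells exposed to 10 nM drug for 18 and 24 h. RNA extracted with TriReagent, reverse-transcribed with M-MuLV, random hexamers and oligo(dT). 4 ng cDNA run in quadruplicate with SYBR Green, 40 cycles at 95 °C/60 °C. Relative expression by the 2^-ΔΔCt method, normalized to ACTB and B2M.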

[6] = target: T2, Cytochrome P450 1A2 (Homo sapiens, UniProt P05177); test: Prodrug activation assessed as human supersomes CYP1A2-mediated 3,4,5-trimethoxyphenyl 4-(2-oxoimidazolidin-1-yl)benzenesulfonate formation after 4 hrs by HPLC-MS analysis; assay type: ADME; conditions: recombinant enzyme
T2 sequence (P05177 whole entry): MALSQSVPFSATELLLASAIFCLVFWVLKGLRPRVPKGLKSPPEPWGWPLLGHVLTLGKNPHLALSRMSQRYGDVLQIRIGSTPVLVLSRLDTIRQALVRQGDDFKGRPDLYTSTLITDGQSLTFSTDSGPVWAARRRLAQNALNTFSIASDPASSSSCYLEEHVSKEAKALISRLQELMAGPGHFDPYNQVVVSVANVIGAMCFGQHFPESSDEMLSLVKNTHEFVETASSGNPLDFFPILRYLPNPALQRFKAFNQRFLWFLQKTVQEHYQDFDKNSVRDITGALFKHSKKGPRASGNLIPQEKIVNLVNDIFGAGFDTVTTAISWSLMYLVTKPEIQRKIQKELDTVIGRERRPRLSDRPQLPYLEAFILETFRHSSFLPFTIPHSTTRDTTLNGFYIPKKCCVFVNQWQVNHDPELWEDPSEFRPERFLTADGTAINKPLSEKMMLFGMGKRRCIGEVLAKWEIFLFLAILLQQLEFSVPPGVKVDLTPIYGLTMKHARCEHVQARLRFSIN

pIC50 [1]: 8.00
Drug metabolism [2]: Metabolite_Detected
fold induction at 18 h, 0.01 µM [5]: 2
Drug metabolism [6]: Metabolite_Notdetected
Structure (SMILES): CCCCN1CCN(c2ccc(S(=O)(=O)Oc3cc(OC)c(OC)c(OC)c3)cc2)C1=O
Activity [3]: inactive
Activity [4]: Active
